Values after ≈ are worked out from the molar mass of the structure shown.
Columns and labels:
Staphylococcus aureus [1] = test: Antibacterial activity against Staphylococcus aureus ATCC 29213 by broth microdilution method; assay type: functional
In short: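 Broth microdilution MIC per CLSI guidelines against S. aureus ATCC 29213; MIC in µg/mL.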

[2] = Kinetic solubility of the compound in PBS buffer at pH 7.4 after 24 hrs by turbidimetric method; assay type: physicochemical; settings: read-out: Kinetic_solubility
In short: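 Turbidimetric: doubling dilutions in DMSO diluted twenty-fold into PBS pH 7.4, equilibrated 24 h at room temperature, absorbance read at 620 nm. Value is highest concentration with no measurable precipitate.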

[3] = biological target: T1, Cell division protein FtsZ (Staphylococcus aureus) (UniProt P0A031); test: Inhibition of Staphylococcus aureus ATCC 29213 FtsZ-mediated cell division phenotype
T1 sequence (whole entry): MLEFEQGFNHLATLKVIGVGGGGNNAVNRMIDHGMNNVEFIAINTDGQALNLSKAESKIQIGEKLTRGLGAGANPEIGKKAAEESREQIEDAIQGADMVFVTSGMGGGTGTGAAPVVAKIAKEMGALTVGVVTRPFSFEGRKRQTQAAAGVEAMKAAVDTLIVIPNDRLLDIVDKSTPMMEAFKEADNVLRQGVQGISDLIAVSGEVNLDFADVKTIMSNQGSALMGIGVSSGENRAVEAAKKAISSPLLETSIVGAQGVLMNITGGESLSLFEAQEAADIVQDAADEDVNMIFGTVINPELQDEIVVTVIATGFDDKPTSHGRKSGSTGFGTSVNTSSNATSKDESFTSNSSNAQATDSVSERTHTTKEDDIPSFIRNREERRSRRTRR
In short: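 S. aureus ATCC 29213 cell division inhibition assay run alongside MIC testing; value is the lowest concentration at which an inhibition of cell division phenotype was seen (µg/mL).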

Staphylococcus aureus [4] = test: Antibacterial activity against Staphylococcus aureus harboring FtsZ G196A mutant by broth microdilution method; assay type: functional
In short: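 S. aureus ATCC 29213 derivative with G196A substitution in FtsZ; MIC by broth microdilution following CLSI guidelines; reported in µg/mL.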

CC(C)(Oc1ccc(F)c(C(N)=O)c1F)c1nc(-c2ccc(Cl)cc2)c(Br)o1
MIC (Staphylococcus aureus [1]): > 64 µg/mL

NC(=O)c1c(F)ccc(OC(CCC(=O)O)c2nc(-c3ccc(C(F)(F)F)cc3)c(Br)o2)c1F (racemic)
MIC (Staphylococcus aureus [1]): 8 µg/mL (≈ 14.6 µM) | solubility kinetic at 24 h [2]: 400 µg/mL (≈ 728 µM) | MIC [3]: 8 µg/mL (≈ 14.6 µM)

NC(=O)c1c(F)ccc(OCc2nc(-c3ccc(OC(F)(F)F)cc3)c(Br)o2)c1F
MIC (Staphylococcus aureus [1]): 0.06 µg/mL (≈ 0.122 µM) | MIC [3]: 0.03 µg/mL (≈ 0.0608 µM) | MIC (Staphylococcus aureus [4]): 2 µg/mL (≈ 4.06 µM)

COc1ccc(-c2coc(COc3ccc(F)c(C(N)=O)c3F)n2)cc1
MIC (Staphylococcus aureus [1]): 2 µg/mL (≈ 5.55 µM) | MIC [3]: 2 µg/mL (≈ 5.55 µM) | MIC (Staphylococcus aureus [4]): > 64 µg/mL

NC(=O)c1c(F)ccc(OCc2nc(-c3ccc(OC(F)(F)F)cc3)c(Cl)o2)c1F
MIC (Staphylococcus aureus [1]): 0.12 µg/mL (≈ 0.267 µM) | MIC [3]: 0.12 µg/mL (≈ 0.267 µM) | MIC (Staphylococcus aureus [4]): 8 µg/mL (≈ 17.8 µM)

NC(=O)c1c(F)ccc(OCc2nc(-c3ccc(OC(F)(F)F)cc3)c(I)o2)c1F
MIC (Staphylococcus aureus [1]): 0.06 µg/mL (≈ 0.111 µM) | MIC [3]: 0.06 µg/mL (≈ 0.111 µM) | MIC (Staphylococcus aureus [4]): > 64 µg/mL

NC(=O)c1c(F)ccc(OC(CCCO)c2nc(-c3ccc(C(F)(F)F)cc3)c(Br)o2)c1F (racemic)
MIC (Staphylococcus aureus [1]): 1 µg/mL (≈ 1.87 µM) | solubility kinetic at 24 h [2]: 50 µg/mL (≈ 93.4 µM) | MIC [3]: 1 µg/mL (≈ 1.87 µM)

NC(=O)c1c(F)ccc(OCc2nc(-c3ccccc3)co2)c1F
MIC (Staphylococcus aureus [1]): 16 µg/mL (≈ 48.4 µM) | MIC [3]: 16 µg/mL (≈ 48.4 µM) | MIC (Staphylococcus aureus [4]): > 64 µg/mL

NC(=O)c1c(F)ccc(OCc2nc(-c3ccc(C(F)(F)F)cc3)c(Br)o2)c1F
MIC (Staphylococcus aureus [1]): 0.12 µg/mL (≈ 0.251 µM) | solubility kinetic at 24 h [2]: 12.5 µg/mL (≈ 26.2 µM) | MIC [3]: 0.12 µg/mL (≈ 0.251 µM) | MIC (Staphylococcus aureus [4]): 4 µg/mL (≈ 8.38 µM)

NC(=O)c1c(F)ccc(OC(CO)c2nc(-c3ccc(Cl)cc3)c(Br)o2)c1F (racemic)
MIC (Staphylococcus aureus [1]): 0.25 µg/mL (≈ 0.528 µM) | MIC [3]: 0.25 µg/mL (≈ 0.528 µM)

CCOc1oc(COc2ccc(F)c(C(N)=O)c2F)nc1-c1ccc(Cl)cc1
MIC (Staphylococcus aureus [1]): 0.06 µg/mL (≈ 0.147 µM) | MIC [3]: 0.03 µg/mL (≈ 0.0734 µM) | MIC (Staphylococcus aureus [4]): > 64 µg/mL

C=CCc1oc(COc2ccc(F)c(C(N)=O)c2F)nc1-c1ccc(Cl)cc1
MIC (Staphylococcus aureus [1]): 0.06 µg/mL (≈ 0.148 µM) | MIC [3]: 0.06 µg/mL (≈ 0.148 µM) | MIC (Staphylococcus aureus [4]): > 64 µg/mL

NC(=O)c1c(F)ccc(OCc2nc(-c3ccc(Cl)cc3)c(CCCO)o2)c1F
MIC (Staphylococcus aureus [1]): 2 µg/mL (≈ 4.73 µM) | MIC [3]: 2 µg/mL (≈ 4.73 µM) | MIC (Staphylococcus aureus [4]): > 64 µg/mL

CCC(Oc1ccc(F)c(C(N)=O)c1F)c1nc(-c2ccc(Cl)cc2)c(Br)o1 (racemic)
MIC (Staphylococcus aureus [1]): 2 µg/mL (≈ 4.24 µM) | MIC [3]: 1 µg/mL (≈ 2.12 µM)

Cc1nnc(CC(Oc2ccc(F)c(C(N)=O)c2F)c2nc(-c3ccc(C(F)(F)F)cc3)c(Br)o2)o1 (racemic)
MIC (Staphylococcus aureus [1]): 8 µg/mL (≈ 14 µM) | MIC [3]: 16 µg/mL (≈ 27.9 µM)

NC(=O)c1c(F)ccc(O[C@H](CO)c2nc(-c3ccc(C(F)(F)F)cc3)c(Br)o2)c1F
MIC (Staphylococcus aureus [1]): 0.12 µg/mL (≈ 0.237 µM) | MIC [3]: 0.25 µg/mL (≈ 0.493 µM) | MIC (Staphylococcus aureus [4]): 4 µg/mL (≈ 7.89 µM)

NC(=O)c1c(F)ccc(OCc2nc3cc(Cl)cnc3s2)c1F
MIC (Staphylococcus aureus [1]): 1 µg/mL (≈ 2.81 µM) | MIC [3]: 0.5 µg/mL (≈ 1.41 µM) | MIC (Staphylococcus aureus [4]): > 64 µg/mL

CN(C)CCC(Oc1ccc(F)c(C(N)=O)c1F)c1nc(-c2ccc(C(F)(F)F)cc2)c(Br)o1 (racemic)
MIC (Staphylococcus aureus [1]): 8 µg/mL (≈ 14.6 µM) | MIC [3]: 16 µg/mL (≈ 29.2 µM)

CC(=O)OCC(Oc1ccc(F)c(C(N)=O)c1F)c1nc(-c2ccc(C(F)(F)F)cc2)c(Br)o1 (racemic)
MIC (Staphylococcus aureus [1]): 0.5 µg/mL (≈ 0.91 µM) | solubility kinetic at 24 h [2]: 25 µg/mL (≈ 45.5 µM) | MIC [3]: 0.5 µg/mL (≈ 0.91 µM)

COc1ccc(-c2nc(COc3ccc(F)c(C(N)=O)c3F)oc2-c2ccccc2)cc1
MIC (Staphylococcus aureus [1]): 0.12 µg/mL (≈ 0.275 µM) | MIC [3]: 0.12 µg/mL (≈ 0.275 µM) | MIC (Staphylococcus aureus [4]): > 64 µg/mL

Cc1oc(COc2ccc(F)c(C(N)=O)c2F)nc1-c1ccc(Cl)cc1
MIC (Staphylococcus aureus [1]): 0.5 µg/mL (≈ 1.32 µM) | MIC [3]: 0.5 µg/mL (≈ 1.32 µM) | MIC (Staphylococcus aureus [4]): > 64 µg/mL

NC(=O)c1c(F)ccc(OC(CCO)c2nc(-c3ccc(C(F)(F)F)cc3)c(Br)o2)c1F (racemic)
MIC (Staphylococcus aureus [1]): 0.5 µg/mL (≈ 0.959 µM) | MIC [3]: 0.5 µg/mL (≈ 0.959 µM)

NC(=O)c1c(F)ccc(O[C@@H](CO)c2nc(-c3ccc(C(F)(F)F)cc3)c(Br)o2)c1F
MIC (Staphylococcus aureus [1]): 16 µg/mL (≈ 31.5 µM) | MIC [3]: 16 µg/mL (≈ 31.5 µM) | MIC (Staphylococcus aureus [4]): 64 µg/mL (≈ 126 µM)

NC(=O)c1c(F)ccc(OCc2nc(-c3ccc(OC(F)(F)F)cc3)c(C(F)(F)F)o2)c1F
MIC (Staphylococcus aureus [1]): 0.5 µg/mL (≈ 1.04 µM) | MIC [3]: 0.5 µg/mL (≈ 1.04 µM) | MIC (Staphylococcus aureus [4]): > 64 µg/mL

Source: ChEMBL document CHEMBL3098047, “Design, synthesis and structure-activity relationships of substituted oxazole-benzamide antibacterial inhibitors of FtsZ” (Bioorg Med Chem Lett, 2014)
